One data set addresses Cathepsin B (Homo sapiens, UniProt P07858). In words: Inhibition of human cathepsin-B using Z-Val-Val-Arg-AMC as substrate up to 20 mins by fluorescence assay. In a few lines:
(§1)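 Fluorogenic quenched-peptide cleavage assay. Enzymes at 1 nM in 100 mM potassium phosphate pH 6.5, 5 mM EDTA-Na, 0.001% Triton X-100 and 5 mM DTT. Enzyme was added to the compound dilutions, then 20 μM substrate started the reaction: Z-Val-Val-Arg-AMC, or Z-Leu-Arg-AMC for CatK. Fluorescence (ex 360/em 465 nm) was read over 20 min. IC50 is the mean of ≥2 independent experiments.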

Another data set relates to A20. The experiment in a line: Inhibition of ovalbumin-induced antigen presentation in mouse A20 cells treated 1 hr before ovalbumin addition incubated for 16 hrs followed by co-cultured with DO10.10 T-cell hybridoma cells for 24 hrs assessed as IL-2 production by luminex single-bead analysis. In kind it is functional, cell-based. In a few lines: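 A20 cells were seeded at 3 × 10⁵/mL and preincubated with compound for 1 h. Ovalbumin was then added (5 mg/mL final) for 16 h. Cells were washed three times with PBS, then DO10.10 T-cell hybridoma cells (2 × 10⁵/mL) were added. After 24 h, IL-2 was quantified by Luminex single-bead assay using two anti-IL-2 antibodies. IC50 is the mean of ≥2 independent experiments.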

Another data set addresses Procathepsin L (Homo sapiens, UniProt P07711). In words: Inhibition of human cathepsin-L using Z-Val-Val-Arg-AMC as substrate up to 20 mins by fluorescence assay. In a few lines:
as §1

A further data set addresses T1, Cathepsin K (Homo sapiens, UniProt P43235).
T1 sequence (P43235 whole entry): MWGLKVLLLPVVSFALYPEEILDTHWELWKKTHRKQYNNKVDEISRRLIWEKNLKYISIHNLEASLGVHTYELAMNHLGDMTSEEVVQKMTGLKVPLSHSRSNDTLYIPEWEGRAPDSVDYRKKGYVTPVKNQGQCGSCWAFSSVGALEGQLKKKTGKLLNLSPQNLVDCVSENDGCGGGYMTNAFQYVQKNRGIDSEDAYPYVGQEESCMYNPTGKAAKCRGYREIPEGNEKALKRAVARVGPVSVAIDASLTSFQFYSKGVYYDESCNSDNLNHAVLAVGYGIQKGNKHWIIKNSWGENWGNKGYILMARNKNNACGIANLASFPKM
In words: Inhibition of human cathepsin-K using Z-Leu-Arg-AMC as substrate up to 20 mins by fluorescence assay. In a few lines:
as §1

Data set [1] addresses Cathepsin S (Homo sapiens, UniProt P25774). The experiment in a line: Inhibition of human cathepsin-S using Z-Val-Val-Arg-AMC as substrate up to 20 mins by fluorescence assay. In a few lines: as §1
The nature of data set [2]: Effective permeability of the compound by PAMPA. The conditions noted are these: read-out: Peff. In kind it is ADME. (The PAMPA barrier holds no transporters, so it reflects passive diffusion.)
A further data set is filed under the species Homo sapiens. The experiment in a line: Selectivity ratio of IC50 for human cathepsin-K to IC50 for human cathepsin-S.
For data set [3], the target named is Cathepsin S (Mus musculus, UniProt O70370). The experiment in a line: Inhibition of mouse cathepsin-S using Z-Val-Val-Arg-AMC as substrate up to 20 mins by fluorescence assay. In a few lines:
as §1

A word on the IC50: it is the concentration needed to halve the response being measured.

Cathepsin S (Homo sapiens, UniProt P25774), sequence (P25774 whole entry, the tested form may be a part): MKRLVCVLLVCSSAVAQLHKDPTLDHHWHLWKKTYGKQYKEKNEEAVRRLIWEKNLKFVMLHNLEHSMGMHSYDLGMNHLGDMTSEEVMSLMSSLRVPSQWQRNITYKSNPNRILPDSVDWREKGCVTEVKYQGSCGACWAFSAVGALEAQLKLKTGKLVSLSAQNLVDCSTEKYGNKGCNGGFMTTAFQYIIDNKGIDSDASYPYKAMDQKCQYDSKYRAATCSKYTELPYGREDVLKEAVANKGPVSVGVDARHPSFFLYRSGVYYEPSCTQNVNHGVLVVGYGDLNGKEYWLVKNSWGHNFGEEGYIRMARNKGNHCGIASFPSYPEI
Procathepsin L, sequence (P07711 whole entry): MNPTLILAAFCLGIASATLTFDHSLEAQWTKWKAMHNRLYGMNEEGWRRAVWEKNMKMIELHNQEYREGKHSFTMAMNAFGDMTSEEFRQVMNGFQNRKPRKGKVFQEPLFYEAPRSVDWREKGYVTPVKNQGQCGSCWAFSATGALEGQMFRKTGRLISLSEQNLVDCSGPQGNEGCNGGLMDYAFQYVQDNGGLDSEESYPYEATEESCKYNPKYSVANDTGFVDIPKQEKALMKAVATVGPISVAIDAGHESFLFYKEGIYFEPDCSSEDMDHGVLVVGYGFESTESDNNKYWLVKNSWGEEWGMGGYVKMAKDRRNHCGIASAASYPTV
Cathepsin S (Mus musculus, UniProt O70370), sequence (O70370 whole entry): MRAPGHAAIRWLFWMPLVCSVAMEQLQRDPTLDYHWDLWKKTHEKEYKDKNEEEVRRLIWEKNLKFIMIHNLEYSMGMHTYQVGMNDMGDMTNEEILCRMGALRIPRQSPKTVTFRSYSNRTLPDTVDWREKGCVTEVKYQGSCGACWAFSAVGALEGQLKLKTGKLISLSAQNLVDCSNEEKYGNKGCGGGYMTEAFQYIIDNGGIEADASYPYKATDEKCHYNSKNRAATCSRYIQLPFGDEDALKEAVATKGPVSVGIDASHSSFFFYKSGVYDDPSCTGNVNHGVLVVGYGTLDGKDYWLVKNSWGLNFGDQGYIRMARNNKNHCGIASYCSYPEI

Consider `N#CC1(NC(=O)[C@@H]2C[C@@H](S(=O)(=O)c3ccccc3)C[C@H]2C(=O)N2CC3(COC3)C2)CC1`, for which the IC50 was 29.7 µM against Cathepsin B, 0.248 µM with A20, 22.2 µM against Procathepsin L and above 25 µM at Cathepsin K.
In the case of `N#CC1(NC(=O)[C@@H]2C[C@@H](S(=O)(=O)c3ccccc3)C[C@H]2C(=O)N2CCOCC2)CCC1`, the IC50 against Cathepsin B was above 25 µM; with A20, 0.236 µM; on Procathepsin L, above 25 µM; against Cathepsin K, above 25 µM.
Consider `N#CC1(NC(=O)[C@@H]2C[C@@H](S(=O)(=O)c3ccccc3)C[C@H]2C(=O)N2CCS(=O)(=O)CC2)CC1`, for which the IC50 is 38 µM on Cathepsin B; 0.004 µM at Cathepsin S [1]; 0.816 µM in the data set on A20; 15.8 µM against Procathepsin L; above 25 µM against Cathepsin K. Moreover, the Papp in data set [2] was found to be 0.2 ×10⁻⁶ cm/s.
For `N#CC1(NC(=O)[C@@H]2C[C@@H](S(=O)(=O)c3ccccc3)C[C@H]2C(=O)N2CC(O)C2)CC1`, the IC50 against Cathepsin B is 63.3 µM; against Cathepsin S [1] it was 0.007 µM; in the data set on A20 it was 0.572 µM; against Procathepsin L, 16.2 µM; on Cathepsin K it was above 25 µM.
Regarding `CC(C)(C#N)NC(=O)[C@@H]1C[C@@H](S(=O)(=O)c2ccccc2)C[C@H]1C(=O)N1CCOCC1`, the IC50 against Cathepsin B is above 25 µM; against Cathepsin S [1], 0.003 µM; with A20, 0.043 µM; against Procathepsin L it was above 25 µM; on Cathepsin K, above 25 µM.
Turning to `N#CCNC(=O)[C@@H]1C[C@@H](S(=O)(=O)CC2CC2)C[C@H]1C(=O)N1CCOCC1`, the IC50 with A20 is 4.51 µM; on Cathepsin K, above 25 µM. Also, the Ratio IC50 in the data set listed under Homo sapiens is above 100.
Take `CC1CCN(C(=O)[C@@H]2C[C@H](S(=O)(=O)c3ccccc3)C[C@H]2C(=O)NC2(C#N)CC2)CC1`: the IC50 against Cathepsin B is 0.7 µM; in the data set with A20, 0.002 µM; on Procathepsin L, 1.9 µM; on Cathepsin K it was above 25 µM. In addition, the Papp in data set [2] came out at 4.6 ×10⁻⁶ cm/s.
Turning to `C[C@@H]1CN(C(=O)[C@@H]2C[C@H](S(=O)(=O)c3ccccc3)C[C@H]2C(=O)NC2(C#N)CC2)C[C@H](C)O1`, the IC50 is 3.2 µM on Cathepsin B, 0.001 µM with A20, 2.7 µM against Procathepsin L and above 25 µM against Cathepsin K.
In the case of `N#CC1(NC(=O)[C@@H]2C[C@@H](S(=O)(=O)c3ccccc3)C[C@H]2C(=O)N2CCCC2)CC1`, the IC50 against Cathepsin B was 7.1 µM; against Cathepsin S [1], 0.002 µM; in the data set with A20 it was 0.029 µM; against Procathepsin L, 17 µM; against Cathepsin K, above 25 µM.
As for `N#CC1(NC(=O)[C@@H]2C[C@@H](S(=O)(=O)c3ccccc3)C[C@H]2C(=O)N2CCOCC2)CC1`, the IC50 came out at 8.5 µM on Cathepsin B, 0.012 µM in the data set with A20, 12.2 µM at Procathepsin L and 29.7 µM against Cathepsin K.
For `N#CCNC(=O)[C@@H]1C[C@@H](S(=O)(=O)c2ccccc2Cl)C[C@H]1C(=O)N1CCOCC1`, the results for the IC50 in the data set with A20 and against Cathepsin K were 0.003 µM and above 25 µM, respectively. In addition, the Ratio IC50 in the data set listed under Homo sapiens is above 20000.
For the compound `N#CCNC(=O)[C@@H]1CC(F)(F)C[C@H]1C(=O)N1CCOCC1`, the IC50 at Cathepsin S [1] is 0.83 µM; with A20 it was 0.925 µM; at Cathepsin K, 0.855 µM. The Ratio IC50 in the data set filed under Homo sapiens was determined as 1.
`N#CC1(NC(=O)[C@@H]2C[C@@H](S(=O)(=O)c3ccccc3)C[C@H]2C(=O)N2CC3CCC(C2)O3)CC1`: the IC50 on Cathepsin B is 13.1 µM; at Cathepsin S [1], 0.001 µM; in the data set on A20, 0.016 µM; against Procathepsin L, 4.1 µM; on Cathepsin K, above 25 µM.
`N#CCNC(=O)[C@@H]1CN(S(=O)(=O)c2ccccc2)C[C@H]1C(=O)N1CCOCC1`: the figures for the half-inhibitory concentration (IC50) against Cathepsin S [1], with A20 and against Cathepsin K were 0.271 µM, 4.24 µM and above 25 µM, respectively. The Ratio IC50 in the data set filed under Homo sapiens is above 90.
In the case of `N#CC1(NC(=O)[C@@H]2C[C@@H](S(=O)(=O)c3ccccc3)C[C@H]2C(=O)N2CCC2)CC1`, the IC50 was 39.4 µM against Cathepsin B; 0.01 µM on Cathepsin S [1]; 0.044 µM in the data set on A20; 33.6 µM against Procathepsin L; above 25 µM against Cathepsin K.
With `N#CC1(NC(=O)[C@@H]2C[C@@H](S(=O)(=O)c3ccccc3)CN2C(=O)c2ccccc2)CC1`, the IC50 at Cathepsin B was above 25 µM; at Cathepsin S [3], 0.029 µM; against Cathepsin S [1] it was 0.013 µM; in the data set with A20, 0.217 µM; against Procathepsin L it was above 25 µM; at Cathepsin K, above 25 µM.
With `N#CCNC(=O)[C@@H]1CN(S(=O)(=O)c2ccccc2Cl)C[C@H]1C(=O)N1CCOCC1`, the half-maximal inhibitory concentration (IC50) against Cathepsin S [1] was 0.012 µM; with A20, 0.208 µM; against Cathepsin K, above 25 µM. Further, the Ratio IC50 in the data set listed under Homo sapiens is above 1000.
Consider `CN1CCN(C(=O)[C@@H]2C[C@H](S(=O)(=O)c3ccccc3)C[C@H]2C(=O)NC2(C#N)CC2)CC1`, for which the IC50 on Cathepsin B is 6.4 µM; against Cathepsin S [1] it was 0.002 µM; in the data set with A20, 0.017 µM; against Procathepsin L, 4.7 µM; at Cathepsin K, above 25 µM.
For the compound `COc1ccc(C(C#N)NC(=O)[C@@H]2CCCC[C@@H]2NC(=O)/C=C/c2ccccc2)cc1OC` (stereo partly drawn), the half-inhibitory concentration (IC50) came to 0.64 µM on Cathepsin S [1] and 0.016 µM against Cathepsin K.
For `N#CC1(NC(=O)[C@@H]2C[C@@H](S(=O)(=O)c3ccccc3)C[C@H]2C(=O)N2CCCCC2)CC1`, the IC50 was 3.6 µM at Cathepsin B, 0.005 µM in the data set with A20, 4.2 µM at Procathepsin L and above 25 µM against Cathepsin K.
`N#CC1(NC(=O)[C@@H]2C[C@@H](S(=O)(=O)c3ccccc3)C[C@H]2C(=O)N2CCC(O)CC2)CC1`: the IC50 is 5.7 µM against Cathepsin B, 0.371 µM in the data set with A20, 4.6 µM against Procathepsin L and above 25 µM on Cathepsin K. For the same compound, in data set [2], the Papp worked out at 0.2 ×10⁻⁶ cm/s.
Take `N#CC1(NC(=O)[C@@H]2C[C@@H](S(=O)(=O)c3ccccc3)C[C@H]2C(=O)N2CCNCC2)CC1`: the IC50 at Cathepsin B was 13.3 µM; with A20, 1.34 µM; on Procathepsin L, 2.6 µM; at Cathepsin K it was above 25 µM.
With `N#CCNC(=O)[C@@H]1C[C@@H](S(=O)(=O)c2ccccc2C(F)(F)F)C[C@H]1C(=O)N1CCOCC1`, the IC50 was 0.002 µM in the data set on A20 and above 25 µM on Cathepsin K. Besides, the Ratio IC50 in the data set listed under Homo sapiens was above 20000.
On to `CN(C)C(=O)[C@@H]1C[C@H](S(=O)(=O)c2ccccc2)C[C@H]1C(=O)NC1(C#N)CC1`, for which the IC50 at Cathepsin B was 22.9 µM; against Cathepsin S [1], 0.006 µM; with A20, 0.091 µM; against Procathepsin L, 24.9 µM; against Cathepsin K, above 25 µM.
Turning to `N#CCNC(=O)[C@@H]1CN(S(=O)(=O)c2ccccc2C(F)(F)F)C[C@H]1C(=O)N1CCOCC1`, the half-inhibitory concentration (IC50) is 0.018 µM on Cathepsin S [1], 0.118 µM with A20 and above 25 µM on Cathepsin K. In addition, the Ratio IC50 in the data set filed under Homo sapiens was above 1000.
As to `N#CC1(NC(=O)[C@@H]2C[C@@H](S(=O)(=O)c3ccccc3)C[C@H]2C(=O)Nc2ccc(F)cc2)CC1`, the IC50 is above 25 µM on Cathepsin B; 0.026 µM against Cathepsin S [1]; 0.391 µM with A20; above 25 µM against Procathepsin L; above 25 µM at Cathepsin K.
